This note sets out measurements from ChEMBL document CHEMBL1165869, “Synthesis, characterization and antihypertensive activity of pyridazinone derivatives” (2010).

Each structure is given as a SMILES string.

The subject of this assay is Rattus norvegicus. Briefly: Antihypertensive activity against methyl prednisolone acetate-indcuced hypertension in normotensive albino rat assessed as reduction in mean arterial pressure at 20 mg/kg, ip after 1 hr. The format is functional, Artery. On the set-up: scale not given: the % may be the effect or the level left. Conditions: route intraperitoneal. A digest of the protocol:
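Albino rats (200–250 g), conditioned in restrainer 10 min daily for one week; hypertension induced by s.c. methyl prednisolone acetate 20 mg/kg/wk for 2 weeks. Compound suspended in 1% CMC, given i.p.; mean arterial pressure read 1 h later in conscious rats by non-invasive tail-cuff. Groups of 5; mean ± SEM; one-way ANOVA with Dunnett test versus hypertensive control.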

In the case of `O=C1CCC(c2ccccc2)=NN1CN1CCCCC1`, the Activity came to 33.46%.
Then `O=C1CCC(c2ccc(Cl)cc2)=NN1CN1CCNCC1`, with 28.78%; and `Cc1ccc(C2=NN(CN3CCNCC3)C(=O)CC2)cc1`, with 40.98%.
With `O=C1CCC(c2ccccc2)=NN1CN1CCOCC1`, the Activity is 31.21%.
Turning to `CCc1ccc(C2=NN(CN3CCNCC3)C(=O)CC2)cc1`, the Activity was 36.05%.
Consider `CC(C)Cc1ccc(C2=NN(CN3CCN(C)CC3)C(=O)CC2)cc1`, for which the Activity is recorded as 28.29%.
With `COc1ccc(C2=NN(CN3CCCCC3)C(=O)CC2)cc1` the figure was 27.16%; with `Cc1ccc(C2=NN(Cn3ccc4ccccc43)C(=O)CC2)cc1`, 23.85%; with `CC(C)Cc1ccc(C2=NN(CN3CCOCC3)C(=O)CC2)cc1`, 24.22%.
Regarding `CCc1ccc(C2=NN(CN3CCCC3)C(=O)CC2)cc1`, the Activity amounted to 44.31%.
For `COc1ccc(C2=NN(CN3CCCC3)C(=O)CC2)cc1`, the Activity is 31.62%.
As for `COc1ccc(C2=NN(CN3c4ccccc4Sc4ccccc43)C(=O)CC2)cc1`, the Activity was determined as 33.83%.
Turning to `CN1CCN(CN2N=C(c3ccc(Cl)cc3)CCC2=O)CC1`, the Activity was 39.5%.
For `O=C1CCC(c2ccccc2)=NN1Cn1cncn1`, the Activity worked out at 38.7%.
With `CCc1ccc(C2=NN(CN3CCOCC3)C(=O)CC2)cc1`, the Activity is 47.31%.
Take `CCc1ccc(C2=NN(CN3c4ccccc4Sc4ccccc43)C(=O)CC2)cc1`: the Activity turned out to be 36.17%.
On to `CCc1ccc(C2=NN(Cn3ccc4ccccc43)C(=O)CC2)cc1`, for which the Activity was 32.97%.
As for `Cc1ccc(C2=NN(CN3CCCCC3)C(=O)CC2)cc1`, the Activity is 35.56%.
In the case of `NNc1nncc2ccccc12` [HYDRALAZINE], the Activity is 40.76%.
With `O=C1CCC(c2ccc(-c3ccccc3)cc2)=NN1CN1CCCCC1`, the Activity turned out to be 29.52%.
Consider `CCc1ccc(C2=NN(Cn3cncn3)C(=O)CC2)cc1`, for which the Activity came to 29.52%.
Regarding `COc1ccc(C2=NN(Cn3ccc4ccccc43)C(=O)CC2)cc1`, the Activity was found to be 32.72%.
Then `CCc1ccc(C2=NN(CN3CCN(C)CC3)C(=O)CC2)cc1`, with 47.14%; and `Cc1ccc(C2=NN(CN3CCN(C)CC3)C(=O)CC2)cc1`, with 39.13%; and `O=C1CCC(c2ccc(-c3ccccc3)cc2)=NN1CN1CCCC1`, with 30.14%.
Regarding `CC(C)Cc1ccc(C2=NN(CN3CCNCC3)C(=O)CC2)cc1`, the Activity was found to be 32.48%.
With `CC(C)Cc1ccc(C2=NN(CN3CCCC3)C(=O)CC2)cc1`, the Activity is recorded as 32.97%.
With `COc1ccc(C2=NN(CN3CCN(C)CC3)C(=O)CC2)cc1` the figure was 36.05%; with `O=C1CCC(c2ccc(-c3ccccc3)cc2)=NN1CN1CCOCC1`, 29.52%; with `Cc1ccc(C2=NN(CN3CCOCC3)C(=O)CC2)cc1`, 14.12%.
With `CC(C)Cc1ccc(C2=NN(CN3CCCCC3)C(=O)CC2)cc1` the figure was 16.09%; with `O=C1CCC(c2ccc(-c3ccccc3)cc2)=NN1Cn1ccc2ccccc21`, 33.46%.
Take `COc1ccc(C2=NN(CN3CCOCC3)C(=O)CC2)cc1`: the Activity is listed as 29.77%.
Consider `Cc1ccc(C2=NN(CN3CCCC3)C(=O)CC2)cc1`, for which the Activity came to 31.74%.
Regarding `CN1CCN(CN2N=C(c3ccc(-c4ccccc4)cc3)CCC2=O)CC1`, the Activity was determined as 25.58%.
With `O=C1CCC(c2ccc(Cl)cc2)=NN1CN1CCCC1`, the Activity was 30.01%.
Take `O=C1CCC(c2ccccc2)=NN1CN1CCNCC1`: the Activity was found to be 41.99%.
`O=C1CCC(c2ccccc2)=NN1CN1c2ccccc2Sc2ccccc21`: the Activity is given as 42.4%.
For the compound `Cc1ccc(C2=NN(CN3c4ccccc4Sc4ccccc43)C(=O)CC2)cc1`, the Activity is recorded as 34.94%.
For `O=C1CCC(c2ccc(-c3ccccc3)cc2)=NN1Cn1cncn1`, the Activity is recorded as 39.5%.
With `CCc1ccc(C2=NN(CN3CCCCC3)C(=O)CC2)cc1`, the Activity amounted to 30.51%.
In the case of `O=C1CCC(c2ccc(Cl)cc2)=NN1CN1c2ccccc2Sc2ccccc21`, the Activity came out at 38.88%.
For `O=C1CCC(c2ccc(Cl)cc2)=NN1CN1CCCCC1`, the Activity was 24.84%.
For the compound `O=C1CCC(c2ccc(Cl)cc2)=NN1CN1CCOCC1`, the Activity stood at 25.83%.
Then `O=C1CCC(c2ccccc2)=NN1CN1CCCC1`, with 19.11%; and `COc1ccc(C2=NN(CN3CCNCC3)C(=O)CC2)cc1`, with 35.44%.
Consider `O=C1CCC(c2ccc(Cl)cc2)=NN1Cn1ccc2ccccc21`, for which the Activity was 36.3%.
Regarding `Cc1ccc(C2=NN(Cn3cncn3)C(=O)CC2)cc1`, the Activity worked out at 41.16%.
As to `CC(C)Cc1ccc(C2=NN(Cn3cncn3)C(=O)CC2)cc1`, the Activity was found to be 34.94%.
On to `O=C1CCC(c2ccc(-c3ccccc3)cc2)=NN1CN1c2ccccc2Sc2ccccc21`, for which the Activity is 25.91%.
With `CC(C)Cc1ccc(C2=NN(Cn3ccc4ccccc43)C(=O)CC2)cc1` the figure was 28.91%; with `O=C1CCC(c2ccc(-c3ccccc3)cc2)=NN1CN1CCNCC1`, 30.14%; with `O=C1CCC(c2ccccc2)=NN1Cn1ccc2ccccc21`, 15.81%.
Regarding `CN1CCN(CN2N=C(c3ccccc3)CCC2=O)CC1`, the Activity amounted to 39.93%.
Turning to `O=C1CCC(c2ccc(Cl)cc2)=NN1Cn1cncn1`, the Activity was 29.77%.
Take `CC(C)Cc1ccc(C2=NN(CN3c4ccccc4Sc4ccccc43)C(=O)CC2)cc1`: the Activity turned out to be 25.58%.
Then `COc1ccc(C2=NN(Cn3cncn3)C(=O)CC2)cc1`, with 29.27%.
